# Activity calls are given as the source filed them. No cut-off for these calls is given here.
# Target: T1, NPC intracellular cholesterol transporter 1 (Mus musculus) (UniProt O35604)
# T1 sequence (whole entry): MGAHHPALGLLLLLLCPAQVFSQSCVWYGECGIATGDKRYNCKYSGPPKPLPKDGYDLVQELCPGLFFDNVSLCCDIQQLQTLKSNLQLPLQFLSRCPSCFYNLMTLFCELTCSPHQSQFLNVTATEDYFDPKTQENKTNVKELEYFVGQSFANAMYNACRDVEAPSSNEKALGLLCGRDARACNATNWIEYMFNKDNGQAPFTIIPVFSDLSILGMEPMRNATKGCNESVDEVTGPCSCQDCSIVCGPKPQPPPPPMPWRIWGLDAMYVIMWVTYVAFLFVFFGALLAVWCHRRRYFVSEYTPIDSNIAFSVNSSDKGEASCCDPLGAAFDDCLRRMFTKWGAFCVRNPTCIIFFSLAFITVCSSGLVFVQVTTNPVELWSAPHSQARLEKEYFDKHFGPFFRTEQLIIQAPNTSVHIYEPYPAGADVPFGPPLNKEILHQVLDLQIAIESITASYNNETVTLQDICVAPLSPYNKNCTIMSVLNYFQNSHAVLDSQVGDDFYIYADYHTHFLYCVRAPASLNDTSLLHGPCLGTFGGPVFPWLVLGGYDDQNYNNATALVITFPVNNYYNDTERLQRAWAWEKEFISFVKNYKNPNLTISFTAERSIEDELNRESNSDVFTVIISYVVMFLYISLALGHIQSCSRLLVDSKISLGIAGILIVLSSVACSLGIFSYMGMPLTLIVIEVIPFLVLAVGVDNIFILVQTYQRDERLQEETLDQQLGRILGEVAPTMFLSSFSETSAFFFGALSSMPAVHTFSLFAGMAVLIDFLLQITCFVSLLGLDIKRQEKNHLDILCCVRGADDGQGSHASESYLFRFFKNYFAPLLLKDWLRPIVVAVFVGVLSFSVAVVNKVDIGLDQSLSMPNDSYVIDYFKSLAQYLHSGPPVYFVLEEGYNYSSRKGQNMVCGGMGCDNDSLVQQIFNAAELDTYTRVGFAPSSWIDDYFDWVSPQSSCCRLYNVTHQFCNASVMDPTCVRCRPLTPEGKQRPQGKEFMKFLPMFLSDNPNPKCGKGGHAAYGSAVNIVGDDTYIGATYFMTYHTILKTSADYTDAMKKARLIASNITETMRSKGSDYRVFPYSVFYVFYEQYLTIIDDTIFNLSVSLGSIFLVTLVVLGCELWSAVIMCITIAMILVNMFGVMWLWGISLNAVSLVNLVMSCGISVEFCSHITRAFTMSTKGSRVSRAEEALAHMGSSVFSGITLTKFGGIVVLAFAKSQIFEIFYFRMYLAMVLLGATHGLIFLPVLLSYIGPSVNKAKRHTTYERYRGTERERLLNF
# Experiment: Inhibition of mouse NPC1 interaction to Ebola virus GP expressed in LE/LY membrane of CHO cells by immunoblotting
# Type: cell-based
# Conditions: not given
# Method in brief: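 Late endosome/lysosome membranes from NPC1-null CHO cells, or the same cells stably expressing mouse NPC1, were immobilized on ELISA plates. They were incubated with protease-cleaved Ebola GP in the presence of test compound at specified concentrations. After washing off unbound GP, membranes were solubilized in NP40 and bound GP was detected by GP1-antibody immunoblot. Results are representative of six experiments.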
row,SMILES,inhibition
1,O=C(CC12CC3CC(CC(C3)C1)C2)NCC(=O)N1CCN(Cc2ccccc2)CC1,Active
2,O=C(CC12CC3CC(CC(C3)C1)C2)NCCC(=O)N1CCN(Cc2ccccc2)CC1,Active
3,O=C(CC12CC3CC(CC(C3)C1)C2)NCC(=O)N1CCC(Cc2ccccc2)CC1,Active

# Tested on: Ebolavirus
# Experiment: Antiviral activity against Ebola virus by cell based luciferase reporter gene assay
# Type: functional, Ebola virus sp.
# Conditions: Orthoebolavirus
row,SMILES,IC50
1,COC(=O)c1ccccc1CN1CCN(C(=O)CNC(=O)CC23CC4CC(CC(C4)C2)C3)CC1,8 µM
2,O=C(CC12CC3CC(CC(C3)C1)C2)NCC(=O)N1CCN(Cc2ccccc2O)CC1,2.9 µM
3,O=C(CC12CC3CC(CC(C3)C1)C2)NCC(=O)N1CCN(Cc2ccccc2OCc2cccnc2)CC1,2.1 µM
4,COc1ccc(CN2CCN(C(=O)CNC(=O)CC34CC5CC(CC(C5)C3)C4)CC2)cc1,5.4 µM
5,O=C(CC12CC3CC(CC(C3)C1)C2)NCC(=O)N1CCN(Cc2cccc(C(F)(F)F)c2)CC1,2.6 µM
6,CC(C)C(NC(=O)CC12CC3CC(CC(C3)C1)C2)C(=O)N1CCN(Cc2ccccc2)CC1 (stereo unspecified),> 40 µM
7,CC(OCc1ccccc1)C(NC(=O)CC12CC3CC(CC(C3)C1)C2)C(=O)N1CCN(Cc2ccccc2)CC1 (stereo unspecified),29 µM
8,Cc1cc(O)cc(C)c1CN1CCN(C(=O)CNC(=O)CC23CC4CC(CC(C4)C2)C3)CC1,8 µM
9,Cc1cccc(COc2ccccc2CN2CCN(C(=O)CNC(=O)CC34CC5CC(CC(C5)C3)C4)CC2)c1,0.35 µM
10,O=C(CC12CC3CC(CC(C3)C1)C2)NCC(=O)N1CCN(Cc2ccccc2)CC1,1.3 µM
11,COc1cccc(CN2CCN(C(=O)CNC(=O)CC34CC5CC(CC(C5)C3)C4)CC2)c1,2 µM
12,Cc1cccc(CN2CCN(C(=O)CNC(=O)CC34CC5CC(CC(C5)C3)C4)CC2)c1,1.1 µM
13,O=C(CC12CC3CC(CC(C3)C1)C2)NCC(=O)N1CCN(Cc2ccccc2C(=O)O)CC1,> 40 µM
14,O=C(CC12CC3CC(CC(C3)C1)C2)NCC(=O)N1CCN(C(=O)c2ccccc2)CC1,3 µM
15,N#Cc1ccc(CN2CCN(C(=O)CNC(=O)CC34CC5CC(CC(C5)C3)C4)CC2)cc1,8 µM
16,O=C(CC12CC3CC(CC(C3)C1)C2)NCC(=O)N1CCN(Cc2ccccn2)CC1,8.5 µM
17,O=C(CC12CC3CC(CC(C3)C1)C2)NCC(=O)N1CCN(Cc2ccccc2OCc2cccc(Br)c2)CC1,2.4 µM
18,O=C(CC12CC3CC(CC(C3)C1)C2)NCC(=O)N1CCN(Cc2ccc(C(=O)O)cc2)CC1,> 40 µM
19,O=C(CC12CC3CC(CC(C3)C1)C2)NCC(=O)N1CCN(Cc2ccccc2C(F)(F)F)CC1,1.8 µM
20,O=C(CC12CC3CC(CC(C3)C1)C2)NCC(=O)N1CCN(Cc2ccc(Cl)cc2)CC1,2.5 µM
21,N#Cc1cccc(CN2CCN(C(=O)CNC(=O)CC34CC5CC(CC(C5)C3)C4)CC2)c1,1.2 µM
22,COC(=O)c1cccc(COc2ccccc2CN2CCN(C(=O)CNC(=O)CC34CC5CC(CC(C5)C3)C4)CC2)c1,2.4 µM
23,O=C(CC12CC3CC(CC(C3)C1)C2)NCC(=O)N1CCN(Cc2ccc3ccccc3c2)CC1,3 µM

row,SMILES,IC50
1,N#CCC(NC(=O)CC12CC3CC(CC(C3)C1)C2)C(=O)N1CCN(Cc2ccccc2)CC1 (stereo unspecified),22 µM
2,O=C(CC12CC3CC(CC(C3)C1)C2)NCCCC(=O)N1CCN(Cc2ccccc2)CC1,22 µM
3,COC(=O)c1ccc(CN2CCN(C(=O)CNC(=O)CC34CC5CC(CC(C5)C3)C4)CC2)cc1,15 µM
4,O=C(NCC(=O)N1CCN(Cc2ccccc2)CC1)c1ccccc1,31 µM
5,CC(NC(=O)CC12CC3CC(CC(C3)C1)C2)C(=O)N1CCN(Cc2ccccc2)CC1 (stereo unspecified),> 40 µM
6,COc1cccc(COc2ccccc2CN2CCN(C(=O)CNC(=O)CC34CC5CC(CC(C5)C3)C4)CC2)c1,1.9 µM
7,O=C(CC12CC3CC(CC(C3)C1)C2)NCC(=O)N1CCN(Cc2cccc3ccccc23)CC1,3.4 µM
8,O=C(CC12CC3CC(CC(C3)C1)C2)NCC(=O)N1CCN(Cc2cccc(C(=O)O)c2)CC1,> 40 µM
9,O=C(CC12CC3CC(CC(C3)C1)C2)NCC(=O)N1CCN(Cc2ccccc2OCc2ccc([N+](=O)[O-])cc2)CC1,1.7 µM
10,O=C(CC12CC3CC(CC(C3)C1)C2)NCCC(=O)N1CCN(Cc2ccccc2)CC1,17 µM
11,COC(=O)c1cccc(CN2CCN(C(=O)CNC(=O)CC34CC5CC(CC(C5)C3)C4)CC2)c1,14 µM
12,O=C(CC12CC3CC(CC(C3)C1)C2)NC(CCC(=O)OCc1ccccc1)C(=O)N1CCN(Cc2ccccc2)CC1 (stereo unspecified),8.7 µM
13,O=C(CC1CCCCC1)NCC(=O)N1CCN(Cc2ccccc2)CC1,> 40 µM
14,CN(C)C(=O)c1ccc(COc2ccccc2CN2CCN(C(=O)CNC(=O)CC34CC5CC(CC(C5)C3)C4)CC2)cc1,3.3 µM
15,O=C(CC12CC3CC(CC(C3)C1)C2)NCC(=O)N1CCN(Cc2ccccc2Cl)CC1,3.2 µM
16,N#Cc1ccccc1CN1CCN(C(=O)CNC(=O)CC23CC4CC(CC(C4)C2)C3)CC1,3.9 µM
17,O=C(CC12CC3CC(CC(C3)C1)C2)NCC(=O)N1CCN(Cc2cccc(Br)c2)CC1,1 µM
18,O=C(CNC(=O)C12CC3CC(CC(C3)C1)C2)N1CCN(Cc2ccccc2)CC1,29 µM
19,O=C(CC12CC3CC(CC(C3)C1)C2)NCC(=O)N1CCN(Cc2ccccc2OCc2ccc(C(=O)O)cc2)CC1,4 µM
20,O=C(NCC(=O)N1CCN(Cc2ccccc2)CC1)C1CCCCC1,27 µM
21,CC(C)CC(NC(=O)CC12CC3CC(CC(C3)C1)C2)C(=O)N1CCN(Cc2ccccc2)CC1 (stereo unspecified),29 µM
22,CN(CC(=O)N1CCN(Cc2ccccc2)CC1)C(=O)CC12CC3CC(CC(C3)C1)C2,6.7 µM
23,O=C(CC12CC3CC(CC(C3)C1)C2)NCC(=O)N1CCN(Cc2ccccc2OCc2ccccc2)CC1,2 µM

row,SMILES,IC50
1,O=C(CC12CC3CC(CC(C3)C1)C2)NCC(=O)N1CCN(Cc2ccccc2Br)CC1,3.4 µM
2,O=C(CC12CC3CC(CC(C3)C1)C2)NCC(=O)N1CCN(Cc2ccc(Br)cc2)CC1,3.2 µM
3,O=C(CC12CC3CC(CC(C3)C1)C2)NCC(=O)N1CCN(Cc2ccccc2OCc2ccccc2[N+](=O)[O-])CC1,1.6 µM
4,Cc1ccc(CN2CCN(C(=O)CNC(=O)CC34CC5CC(CC(C5)C3)C4)CC2)cc1,1.1 µM
5,O=C(Cc1ccccc1)NCC(=O)N1CCN(Cc2ccccc2)CC1,> 40 µM
6,O=C(CC12CC3CC(CC(C3)C1)C2)NCC(=O)N1CCN(Cc2ccccc2OCc2ccncc2)CC1,0.8 µM
7,CNC(=O)c1ccc(COc2ccccc2CN2CCN(C(=O)CNC(=O)CC34CC5CC(CC(C5)C3)C4)CC2)cc1,2.1 µM
8,COc1ccccc1CN1CCN(C(=O)CNC(=O)CC23CC4CC(CC(C4)C2)C3)CC1,2.1 µM
9,O=C(CC12CC3CC(CC(C3)C1)C2)NCC(=O)N1CCN(Cc2cccnc2)CC1,6.8 µM
10,O=C(CC12CC3CC(CC(C3)C1)C2)NCC(=O)N1CCN(C(c2ccccc2)c2ccccc2)CC1,> 10 µM
11,CC(C)(C)CC(=O)NCC(=O)N1CCN(Cc2ccccc2)CC1,> 40 µM
12,CC(O)C(NC(=O)CC12CC3CC(CC(C3)C1)C2)C(=O)N1CCN(Cc2ccccc2)CC1 (stereo unspecified),> 40 µM
13,CC(=O)Nc1ccc(CN2CCN(C(=O)CNC(=O)CC34CC5CC(CC(C5)C3)C4)CC2)cc1,7.5 µM
14,O=C(CC12CC3CC(CC(C3)C1)C2)NCC(=O)N1CCN(Cc2cc(Br)ccc2O)CC1,0.5 µM
15,N#Cc1ccc(COc2ccccc2CN2CCN(C(=O)CNC(=O)CC34CC5CC(CC(C5)C3)C4)CC2)cc1,4.4 µM
16,O=C(CC12CC3CC(CC(C3)C1)C2)NCC(=O)N1CCN(Cc2cccc(OCc3ccccc3)c2)CC1,4 µM
17,O=C(CC12CC3CC(CC(C3)C1)C2)NCC(=O)N1CCN(Cc2ccc(Cl)c(Cl)c2)CC1,0.75 µM
18,O=C(CC12CC3CC(CC(C3)C1)C2)NCC(=O)N1CCC(Cc2ccccc2)CC1,1.3 µM
19,O=C(CC12CC3CC(CC(C3)C1)C2)NCC(=O)N1CCN(Cc2ccc(Cl)cc2Cl)CC1,6.6 µM
20,O=C(Cc1ccc(Cl)cc1)NCC(=O)N1CCN(Cc2ccccc2)CC1,19 µM
21,O=C(CC12CC3CC(CC(C3)C1)C2)NCC(=O)N1CCN(Cc2ccc(O)cc2)CC1,7 µM
22,O=C(CC12CC3CC(CC(C3)C1)C2)NCC(=O)N1CCN(Cc2ccncc2)CC1,14.5 µM

# — ChEMBL document CHEMBL2321771, “Inhibition of Ebola Virus Infection: Identification of Niemann-Pick C1 as the Target by Optimization of a Chemical Probe” (ACS Med Chem Lett, 2013)
